In the library only some 2.1% were active in any assay of this set; here they are far more common.
KLK5 inh – human KLK5 protease inhibitors, primary screen, biochemical, 1536-well; recombinant hK5, fluorogenic AMC substrate cleavage; inhibition, % at 5 µM; 0.59% of 210,000 active; AID 873, 2007;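 active means inhibition of 40% or more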;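 further: 0% = enzyme controls without compound and 100% = no-enzyme blanks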
PGE2 EP2 inh – human EP2 receptor antagonists, primary screen, TR-FRET cAMP, C6 glioma cells; AID 1422, 2008; Prostaglandin E2 receptor EP2 subtype (Homo sapiens), P43116; 0.52% of 260,000 active; C6 glioma cells expressing human EP2; cells stimulated with saturating PGE2; inhibition, % at 25 µM;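 active means percent inhibition above 40 after rounding to a whole number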;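 further: rat C6 glioma host cells with rolipram phosphodiesterase inhibitor present; the protocol text gives 20 µM as final concentration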
EP2 modulator – EP2 receptor modulators, cAMP readout, primary screen, cell-based, HTRF cAMP, PGE2 stimulation; EP2-expressing cells, cAMP HTRF FRET, PGE2 co-stimulation; 0.83% of 260,000 active; induction, % at 25 µM;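 active means compounds whose cAMP rise, as percent of the full-agonist control response, exceeds 60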;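 further: rat C6 glioma line stably carrying human EP2 under a CMV promoter; the protocol text gives 20 µM as final concentration; 100% = response of wells given 1 µM PGE2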
FXIIa inh 1536 – human FXIIa protease inhibitors, primary screen, biochemical, 1536-well. Coagulation factor XII (Homo sapiens), P00748. purified FXIIa, Boc-QGR-AMC fluorogenic substrate, 2 h. inhibition, % at 5 µM. 0.3% of 220,000 active. AID 800, 2007; in the data active means inhibition above about 40%;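 further: 0% = enzyme with no compound and 100% = blank without enzyme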
Target sequence (P00748 20-372 limits assumed): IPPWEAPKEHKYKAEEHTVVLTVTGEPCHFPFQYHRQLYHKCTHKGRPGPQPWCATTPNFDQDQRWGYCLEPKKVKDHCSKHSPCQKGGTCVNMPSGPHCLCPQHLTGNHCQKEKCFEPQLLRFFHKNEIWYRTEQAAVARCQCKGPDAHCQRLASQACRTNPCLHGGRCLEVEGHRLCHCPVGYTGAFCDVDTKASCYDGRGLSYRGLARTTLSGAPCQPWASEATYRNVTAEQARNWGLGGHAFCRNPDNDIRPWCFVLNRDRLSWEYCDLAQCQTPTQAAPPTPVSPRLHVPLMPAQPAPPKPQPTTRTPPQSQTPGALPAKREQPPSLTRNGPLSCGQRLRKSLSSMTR
Target sequence (P00748 373-615 limits assumed): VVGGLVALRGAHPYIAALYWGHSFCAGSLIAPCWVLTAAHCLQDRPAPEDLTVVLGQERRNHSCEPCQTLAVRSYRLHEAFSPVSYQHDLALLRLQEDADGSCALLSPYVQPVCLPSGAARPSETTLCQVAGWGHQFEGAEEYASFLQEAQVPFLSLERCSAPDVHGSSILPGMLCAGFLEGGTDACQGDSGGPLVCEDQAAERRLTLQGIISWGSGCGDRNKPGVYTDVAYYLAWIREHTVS
thrombin 1536 – human alpha-thrombin inhibitors, primary screen, counter-screen for coagulation protease inhibitor project, biochemical, 1536-well, fluorogenic AMC substrate; Prothrombin (Homo sapiens), P00734; Boc-VPR-AMC fluorogenic substrate cleavage; inhibition, % at 5 µM; 0.26% of 220,000 active; AID 1046, 2008;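 active means inhibition at or above 40%; inactive means inhibition below 40%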;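 further: 0% = enzyme with no compound and 100% = wells without enzyme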
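Material: human alpha-thrombin enzyme / Medium: pH 7.5 Tris (50 mM) with NaCl 150 mM, Tween 20 0.05% / Compound: single-point dosing at 5 µM, 0.2% DMSO / Incubation: enzyme reaction carried out at room temperature / Detection: AMC fluorescence, 355/460 nm / Read-out basis: percent inhibition scaled between no-compound controls and no-enzyme blanks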
FXIa inh – human FXIa protease inhibitors, primary screen, biochemical, 1536-well; Coagulation factor XI (Homo sapiens), P03951; purified FXIa, Boc-Glu-Ala-Arg-AMC fluorogenic substrate; inhibition, % at 5 µM; 0.14% of 220,000 active;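 active means inhibition of at least 40%; inactive means inhibition below 40%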;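 further: fluorescence of freed AMC excited at 355 nm; 0% = enzyme without compound and 100% = no enzyme blank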
EP2 confirm – cAMP induction in EP2, EP4, beta2-AR and parental cells, confirmation, counter-screen for EP2 modulator project, cell-based, five parallel assays, C6 glioma, HEK293; shares compounds with EP2 modulator; cAMP HTRF induction; plus low (about EC15) PGE2 agonist; calls only at 20 µM (by protocol); 47% of 1,300 active; AID 1080, 2008;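 active means cAMP induction above 50% in the main assay while under 30% in all four parallel counter assays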;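 further: rat C6 glioma cells stably expressing human EP2 receptor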
* = called active by the depositor.

`Cc1c(NC(=S)NC(=O)c2ccc(-c3ccc(Cl)cc3)o2)cccc1C(=O)O` gave KLK5 inh -3, PGE2 EP2 inh 9, EP2 modulator 99*, FXIIa inh 1536 13, thrombin 1536 -7, FXIa inh 5 and EP2 confirm active.
CC1(C)Cc2ccccc2-c2nc3n(c(=O)c21)CCS3 was read as KLK5 inh 4, PGE2 EP2 inh 10, EP2 modulator 74*, FXIIa inh 1536 3, thrombin 1536 -11, FXIa inh -1 and EP2 confirm active.
Screening CSc1nc(Sc2ccccc2Cl)c2ccccc2n1 returned KLK5 inh -26, PGE2 EP2 inh 18, EP2 modulator 67*, FXIIa inh 1536 6, thrombin 1536 -3, FXIa inh -6 and EP2 confirm inactive.
For COCCn1c(N)c(N(Cc2ccccc2)C(=O)C2CCCC2)c(=O)[nH]c1=O the results were KLK5 inh 4, PGE2 EP2 inh 5, EP2 modulator 0, FXIIa inh 1536 8, thrombin 1536 -13 and FXIa inh 2.
`COc1cccc(-c2cc(C(F)(F)F)nc(N3CCOCC3)n2)c1` gave KLK5 inh 3, PGE2 EP2 inh 6, EP2 modulator 35, FXIIa inh 1536 9, thrombin 1536 -3 and FXIa inh -1.
Screening CCn1cc(C(O)CN2CCC3(CC2)CC(O)c2cc(O)ccc2O3)c2ccccc21 (stereo unspecified) returned PGE2 EP2 inh 15 and EP2 modulator -93.
Screening CCc1nnc2n1N=C(c1ccc(OC)cc1)CS2 returned KLK5 inh -2, PGE2 EP2 inh 13, EP2 modulator 6, FXIIa inh 1536 25, thrombin 1536 0 and FXIa inh 19.
Screening CCOC(=O)C1=C(C)N(C)C(=S)NC1c1ccccc1Cl (stereo unspecified) returned KLK5 inh 17, PGE2 EP2 inh 4, EP2 modulator 19, FXIIa inh 1536 -7, thrombin 1536 -4 and FXIa inh -14.
For O=C(CN1CCC(c2nc3ccccc3s2)CC1)Nc1cc(C(F)(F)F)ccc1Cl the results were PGE2 EP2 inh 5 and EP2 modulator -13.
`COc1ncnc2c1oc1nc(CC(C)C)c3c(c12)CCCC3` gave KLK5 inh -6, PGE2 EP2 inh 9, EP2 modulator 68*, FXIIa inh 1536 26, thrombin 1536 5, FXIa inh 11 and EP2 confirm active.
For Nc1nc(N)nc(-c2ccc(Cl)cc2)n1 the results were KLK5 inh -29, PGE2 EP2 inh 14, EP2 modulator -26, FXIIa inh 1536 -17, thrombin 1536 -13 and FXIa inh -4.
CC1CN(c2nc3ccccc3cc2-c2ccccc2)CC(C)O1 (stereo unspecified) was read as KLK5 inh -5, PGE2 EP2 inh 5, EP2 modulator 67*, FXIIa inh 1536 1, thrombin 1536 -2, FXIa inh -6 and EP2 confirm active.
For COc1ccc(S(=O)(=O)N(Cc2cccs2)C2CCCC2)cc1 the results were KLK5 inh -11, PGE2 EP2 inh 5, EP2 modulator 81*, FXIIa inh 1536 -14, thrombin 1536 -9, FXIa inh -8 and EP2 confirm active.
Screening CCC(c1nnnn1Cc1ccco1)N(Cc1cc2cc(C)cc(C)c2[nH]c1=O)CC1CCCO1 (stereo unspecified) returned KLK5 inh -1, PGE2 EP2 inh 13, EP2 modulator 82*, FXIIa inh 1536 6, thrombin 1536 -4, FXIa inh -4 and EP2 confirm inactive.
For COC(=O)[C@H](Cc1ccccc1)NC(=O)O[C@@H]1C(=O)c2cc(OC)ccc2O[C@H]1c1ccc(OC)c(Br)c1 the results were KLK5 inh -8, EP2 modulator 12, FXIIa inh 1536 26, thrombin 1536 2 and FXIa inh 18.
Screening Cc1ccc(S(=O)(=O)N2c3ccccc3OCC2C(C)(C)C)cc1 (stereo unspecified) returned KLK5 inh 11, PGE2 EP2 inh 5, EP2 modulator 88*, FXIIa inh 1536 4, thrombin 1536 -2, FXIa inh -5 and EP2 confirm active.
CC1=CC(C)(C)n2c(O)c(N=NC(N)=S)c3c(C)c(C)cc1c32 was read as KLK5 inh 2, PGE2 EP2 inh 2, EP2 modulator -10, FXIIa inh 1536 14, thrombin 1536 6 and FXIa inh 5.
For O=C(Nc1cccc(Cl)c1)NC1CC2CCCC(C1)N2Cc1ccco1 (stereo unspecified) the results were PGE2 EP2 inh 39 and EP2 modulator -108.
`CCOC(=O)C1=NN(c2ccc(C)cc2)C2(S1)SC(C(C)=O)=C(C)N2c1ccccc1` (stereo unspecified) gave KLK5 inh -3, PGE2 EP2 inh 5, EP2 modulator 74*, FXIIa inh 1536 9, thrombin 1536 -4, FXIa inh -1 and EP2 confirm active.
Screening Cc1ccc2ncccc2c1[N+](=O)[O-] returned KLK5 inh -1, PGE2 EP2 inh 7, EP2 modulator 6, FXIIa inh 1536 6, thrombin 1536 0 and FXIa inh 1.
`COc1cccc(C(=O)Nc2ccccc2)c1` gave KLK5 inh -2, PGE2 EP2 inh 5, EP2 modulator 15, FXIIa inh 1536 0, thrombin 1536 -10 and FXIa inh -6.
`CCCCNc1nc(N(C)c2ccccc2)nc(-n2ccnc2)n1` gave KLK5 inh 10, PGE2 EP2 inh 2, EP2 modulator 77*, FXIIa inh 1536 8, thrombin 1536 13, FXIa inh 10 and EP2 confirm active.
For CC(C)CCn1c(N2CCN(c3cccc(Cl)c3)CC2)nc2c1c(=O)[nH]c(=O)n2C the results were KLK5 inh 0, PGE2 EP2 inh 8, EP2 modulator 65*, FXIIa inh 1536 4, thrombin 1536 -3, FXIa inh -6 and EP2 confirm inactive.
For CCC(=O)N1CCC[C@H](Cn2nc(-c3cccs3)ccc2=O)C1 the results were PGE2 EP2 inh 8 and EP2 modulator -26.
For Cc1ccc(C)n1-c1sc2c(c1C#N)CCCC2 the results were KLK5 inh -6, PGE2 EP2 inh 15, EP2 modulator 63*, FXIIa inh 1536 14, thrombin 1536 2, FXIa inh 6 and EP2 confirm active.
COc1ccc(-c2[nH]ncc2N=Nc2cc(C)cc(C)c2)cc1 was read as KLK5 inh 25, PGE2 EP2 inh 6, EP2 modulator 33, FXIIa inh 1536 11, thrombin 1536 -10 and FXIa inh 13.
Clc1ccc(Cl)c(Nc2ccnc(SCc3ccccc3)n2)c1 was read as PGE2 EP2 inh 36, EP2 modulator 62* and EP2 confirm inactive.

Source: PubChem
